The results in this text go back to publication PMC11725097 (Acta Pharmaceutica Sinica. B, 2024).

The test system of data set [1] is HepG2 cells. Nature of the data set: Formation of compound 3 in lysosomes of HepG2 cells. The following applies: HepG2, JZ-6 25 μmol/L with BNPP 20 μmol/L or telaprevir 5 μmol/L, 6 h. Type of data set: cell-based. The procedure, abridged: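 HepG2 cells were treated 6 h with donor (25 µmol/L) alone, with BNPP (20 µmol/L) or with telaprevir (5 µmol/L). For lysosome isolation, cells were Dounce-homogenised and spun at 1000 × g, then 20,000 × g, and the top band taken from an OptiPrep gradient at 100,000 × g, 1 h. Fractions were lysed in cold 70% methanol and analysed by LC–MS/MS, normalised to BCA protein. Triplicate.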

Data set [2] deals with T1, Carboxypeptidase Y (CPY) (Saccharomyces cerevisiae, UniProt P00729).
T1 sequence (P00729 112-532): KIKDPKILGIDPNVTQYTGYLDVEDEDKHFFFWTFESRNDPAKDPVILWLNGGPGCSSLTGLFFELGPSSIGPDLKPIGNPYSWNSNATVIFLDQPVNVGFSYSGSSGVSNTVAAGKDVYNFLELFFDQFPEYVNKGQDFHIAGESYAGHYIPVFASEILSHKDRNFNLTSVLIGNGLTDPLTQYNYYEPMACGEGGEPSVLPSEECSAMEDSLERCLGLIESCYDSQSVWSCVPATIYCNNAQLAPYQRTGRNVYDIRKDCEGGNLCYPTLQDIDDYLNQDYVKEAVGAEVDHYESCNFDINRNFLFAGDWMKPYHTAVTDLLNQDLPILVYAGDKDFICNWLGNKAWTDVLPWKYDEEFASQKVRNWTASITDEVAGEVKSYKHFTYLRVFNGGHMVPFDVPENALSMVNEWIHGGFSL
Nature of the data set: Enzyme. The format is biochemical. Conditions: CPY 60 ng/mL; for H2S release over 6 h: donors 5 μmol/L, DNS-N3 10 μmol/L, TBS pH 7.4, 37 °C. Put shortly:
(§1)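 Donor at 5 µmol/L final and DNS-N3 probe at 10 µmol/L final were incubated at 37 °C in 10 mmol/L TBS, pH 7.4, with 1% acetonitrile and 1% […]. The enzyme was either CPY at 60 ng/mL or pre-activated recombinant human CTSA at 250 ng/mL. Aliquots were mixed 1:1 with ACN and fluorescence read at Ex/Em 325/450 nm, minus control background. k came from a single-exponential fit, with t1/2 = 0.693/k. Triplicates, mean ± SD.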

Data set [3] in a line: H2S release within tissue homogenates. The format is in vitro ADME, Sprague-Dawley rats. The following applies: donors 250 μmol/L, rat intestine and liver homogenates, 40 min.
The test system of data set [4] is human hepatic stellate LX-2 cells. Nature of the data set: TGF-β1-induced fibrosis in LX-2 cells, ACTA2 and COL1A1 mRNA. The format is cell-based. Conditions: LX-2, TGF-β1, 72 h; JZ-HND 25-200 μmol/L, others 200 μmol/L.
The target in data set [5] is T2, recombinant human cathepsin A (CTSA) (Homo sapiens, UniProt P10619).
T2 sequence (P10619 29-326 limits assumed): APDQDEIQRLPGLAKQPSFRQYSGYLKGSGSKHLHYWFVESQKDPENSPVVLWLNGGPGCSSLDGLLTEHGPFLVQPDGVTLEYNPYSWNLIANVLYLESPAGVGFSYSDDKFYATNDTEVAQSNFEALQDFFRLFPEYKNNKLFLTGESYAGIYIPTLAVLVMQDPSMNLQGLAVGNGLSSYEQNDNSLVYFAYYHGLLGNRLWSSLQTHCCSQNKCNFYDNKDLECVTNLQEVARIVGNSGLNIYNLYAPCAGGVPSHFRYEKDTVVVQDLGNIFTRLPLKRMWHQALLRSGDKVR
T2 sequence (P10619 327-480 limits assumed): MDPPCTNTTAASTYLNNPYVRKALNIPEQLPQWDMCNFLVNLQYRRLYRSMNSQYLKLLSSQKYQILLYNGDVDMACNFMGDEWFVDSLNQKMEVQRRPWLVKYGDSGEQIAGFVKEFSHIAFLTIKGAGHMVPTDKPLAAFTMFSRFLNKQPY
Nature of the data set: CTSA-catalyzed H2S release, fluorescent probe DNS-N3. The following applies: donors 5 μmol/L, CTSA 250 ng/mL, pH 7.4, 37 °C. The format is biochemical. The procedure, abridged: as §1

Data set [6] is described as follows: Animal pharmacokinetics, mice livers. Type of data set: in vivo, BALB/c mice. The following applies: oral JZ-HND 1.0 mmol/kg. Put shortly:
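Male BALB/c mice, fasted 12 h without water, were gavaged at 1 mmol/kg in 0.5% CMC-Na (3 groups, n = 3 each). Plasma was separated by centrifugation and stored below −40 °C. Liver was taken at 0.5, 4 and 8 h post dose and homogenised 10:1 in PBS containing 70% MeOH. Parent and metabolites were quantified by LC–MS/MS.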

The next data set has as its system LX-2 cells. Nature of the data set: ROS induced by TGF-β1 in LX-2 cells. The format is cell-based, human. Conditions: LX-2, TGF-β1 10 ng/mL, compound 100 μmol/L, 24 h. Put shortly:
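LX-2 cells were grown in high-glucose DMEM with 10% FBS at 37 °C and 5% CO2, then plated at 1×10^5/well overnight. Cells were co-treated 24 h with compound (100 µmol/L) and TGF-β1 (10 ng/mL). They were loaded with DCFH-DA (10 µmol/L) for 30 min and Hoechst 33342 for 10 min at 37 °C, then imaged by fluorescence microscopy in the GFP channel.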

The nature of data set [7]: Detection of H2S and sulfur-containing species in mouse liver. Type of data set: in vivo, BALB/c mice. The following applies: oral JZ-HND 1.0 mmol/kg. Put shortly: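 BALB/c mice received an oral dose of 1.0 mmol/kg. Liver was collected before dosing (0 h) and at 0.5 and 4 h, then homogenised 10:1 in 20 mmol/L HPE-IAM in MeOH to trap H2S and sulfur species as S-alkylated derivatives, and stored below −40 °C. Derivatives were quantified by LC–MS/MS against synthesised standards and calibration curves. n = 3, mean ± SD.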

In data set [8] the test system is CCl4-induced liver injury. Nature of the data set: CCl4-induced liver injury model in mice. The format is in vivo, BALB/c mice. Conditions: 1 mmol/kg oral daily, 4 weeks.
The test system of a further data set is RAW264.7 macrophages. Nature of the data set: LPS-induced IL-1β and IL-6 release in RAW 264.7 macrophages. Conditions: RAW 264.7, LPS 1 μg/mL, 20, 100, 500 μmol/L, 24 h. The format is cell-based, mouse. Put shortly: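 RAW 264.7 cells (2×10^5/well) were plated overnight. Cells were pretreated 1 h with compound or NaHS at 20, 100 or 500 µmol/L, then stimulated with LPS (1 µg/mL) for 24 h. IL-1β and IL-6 in the supernatants were measured by ELISA. Three independent experiments, mean ± SD.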

In data set [9] the target is T1, Carboxypeptidase Y (CPY). Nature of the data set: H2S donor activation by CPY monitored by LC-MS/MS. Type of data set: in vitro ADME. The following applies: JZ-HND 5 μmol/L, CPY 60 ng/mL. Put shortly:
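Donor at 5 µmol/L final and DNS-N3 at 10 µmol/L final were incubated with CPY (60 ng/mL) in 10 mmol/L TBS, pH 7.4, with 1% menthol, at 37 °C. Parent loss and formation of products, including DNS-NH2, were quantified by LC–MS/MS against calibration curves. Rate constants came from a single-exponential fit, with t1/2 = 0.693/k. Triplicate runs, mean ± SD.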

Data set [10] relates to HepG2 cells. Nature of the data set: FFA-induced ROS accumulation in HepG2 cells. The format is cell-based. The following applies: HepG2, compound 100 μmol/L 8 h before FFA 1 mmol/L 24 h.
Data set [11] concerns HepG2 cells. Nature of the data set: MDA. Type of data set: cell-based. The following applies: HepG2, FFA 1 mmol/L, 24 h; JZ-6 20, 100, 500 μmol/L; NaHS and JZ-9 500 μmol/L. Put shortly: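 HepG2 cells (7×10^5/well, plated overnight) were co-incubated 24 h with FFA (1 mmol/L) alone or plus compound (20, 100 or 500 µmol/L) or NaHS (500 µmol/L). MDA in cell lysates was measured with a kit by fluorescence at Ex/Em 532/553 nm and normalised to cell counts. Three independent experiments, mean ± SD.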

The subject of data set [12] is HepG2 cells. Nature of the data set: Ferroptosis rescue, RSL3-treated HepG2 cells. The format is cell-based. Conditions: HepG2, RSL3 4 μmol/L; JZ-6 20 μmol/L, Fer-1 1 μmol/L, 24 h. Put shortly:
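HepG2 cells (5×10^3/well) were plated overnight. Cells were pretreated 2 h with RSL3 (4 µmol/L), then given medium, compound (20 µmol/L) or Fer-1 (1 µmol/L) for 24 h. CCK-8 was added for 2–4 h at 37 °C and absorbance read at 450 nm. Viability is expressed as % of medium-treated control. Three independent experiments, mean ± SD.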

For the compound `O=[N+]([O-])c1ccc(OP(=O)(O)Oc2ccc([N+](=O)[O-])cc2)cc1` [BNPP, bis(p-nitrophenyl) phosphate], in the data set on HepG2 cells [1], the “effect of inhibitor on lysosomal 3 formed from JZ-6” value is on record as “increase in lysosomal 3”.
In the case of `C1COCCN1.COc1ccc(P(=S)(S)N2CCOCC2)cc1` (stereo not shown) [GYY4137, reference compound], on Carboxypeptidase Y (CPY) [2], the “H2S release over 6 h” value is reported as “low amount of H2S”. In [3], the “H2S release behaviour in homogenates” value was “almost undetectable”.
With `CNC(=O)[C@H](C)NP(=S)(Oc1ccccc1)c1ccccc1` (stereo partly shown) [JZ-12], at Carboxypeptidase Y (CPY) [2], the “H2S release over 6 h” value is “inadequate”.
With `Cc1ccc(=O)n(-c2ccc(OP(=O)(N[C@@H](C)C(=O)OC(C)C)c3ccccc3)cc2)c1` (stereo partly shown) [JZ-17], the “mRNA expression of ACTA2 and COL1A1” value in [4] is recorded as “did not inhibit the expression of pro-fibrotic genes as much as JZ-HND”.
Consider `CC(C)OC(=O)[C@H](C)NP(=S)(Oc1ccc(CCN2CCOCC2)cc1)c1ccccc1` (stereo partly shown) [JZ-18], for which, in data set [5], the “H2S release, rate constant k” value stood at 0.2978 h⁻¹. Besides, in [5] (10 h), the H2S yield result was “approximately 37%”.
On to `Cc1ccc(=O)n(-c2ccc(OP(=S)(N[C@@H](C)C(=O)OC(C)C)c3ccccc3)cc2)c1` (stereo partly drawn) [JZ-HND, isopropyl ((4-(5-methyl-2-oxopyridin-1(2H)-yl)phenoxy) (phenyl)phosphorothioyl)-L-alaninate], for which, in [6], the “Cmax (liver)” value amounted to 15 µM and the “time of maximum intrahepatic concentration” value is on record as “half an hour”. Besides, in data set [6] (8 h), the “detection in the liver after 8 h of administration” value is “not detected”. In addition, the “generation of H2S, rate constant k” value on Carboxypeptidase Y (CPY) [2] (JZ-HND 5 μmol/L, pH 7.4, 37 °C) came out at 0.3748 h⁻¹. In the data set on LX-2 cells, the “ROS levels induced by TGF-β1” value is recorded as “significantly inhibited”. In data set [3], the “H2S release behaviour in homogenates” value is “biphasic and lasted longer”. The “levels of HSSH and CysSH in liver” value in [7] is recorded as “no significant change”. Also, in data set [7] (0.5 h), the “levels of GSH, GSSH and CysSSH in liver” value is “significant increases”. Besides, the “H2S level in liver tissue” value in [7] (0.5 h vs pre-dose (0 h)) was “significant increase compared to the pre-dose level”. Besides, the “mRNA expression of ACTA2 and COL1A1” value in data set [4] is “dose-dependently inhibited”. Also, in [8], the “collagen fiber accumulation (Masson's trichrome)” value was “significantly slowed collagen fiber accumulation”; the “hepatic ballooning and inflammatory cell infiltration (H&E)” value is “significantly reduced”; the “hepatic expression of oxidative stress genes (Gpx1, Sod1, Sod2, Cat)” value is listed as “rebounded”; the “hepatic tissue GPX activity” value is “significant increase”. In data set [8], the “liver gene levels of fibrotic markers (Tgfb1, Col1a1, Col3a1, Acta2)” value is recorded as “reversals of the increased gene levels”; the “liver mRNA levels of Nfkb1, Il1b and Tnfa” value is listed as “strongly suppressed”; the “serum ALT and AST levels” value was “consistently lower”. For the same compound, the “serum SOD activity” value in data set [8] (vs control and HND groups) is listed as “significantly lower”. Further, in the data set with RAW264.7 macrophages, the “IL-1β and IL-6 secretion” value is recorded as “significant inhibition”. At Carboxypeptidase Y (CPY) [9], the “generation of 3, rate constant k” value is 0.3133 h⁻¹ and the “generation of HND, rate constant k” value was 1.090 h⁻¹. Moreover, the “degradation of donor, rate constant k” value on Carboxypeptidase Y (CPY) [9] (TBS pH 7.4, 37 °C) was found to be 1.085 h⁻¹.
With `[Na+].[SH-]` [NaHS], in the data set on RAW264.7 macrophages, the “IL-1β and IL-6 secretion” value is listed as “modest inhibitory effect”. For the same compound, the “cellular ROS accumulation induced by FFA” value with HepG2 cells [10] was “strikingly reduced the cellular fluorescence signal”. Besides, the “MDA levels (lipid peroxidation)” value with HepG2 cells [11] is given as “alleviated”.
On to `CCOC(=O)c1ccc(NC2CCCCC2)c(N)c1` [ferrostatin-1], for which the “cell viability after RSL3 (ferroptosis rescue)” value in the data set on HepG2 cells [12] is “attenuated RSL3-induced cytotoxicity”.
In the case of `CCC[C@H](NC(=O)[C@@H]1[C@H]2CCC[C@H]2CN1C(=O)[C@@H](NC(=O)[C@@H](NC(=O)c1cnccn1)C1CCCCC1)C(C)(C)C)C(=O)C(=O)NC1CC1` [telaprevir], the “effect of inhibitor on lysosomal 3 formed from JZ-6” value in the data set on HepG2 cells [1] is recorded as “significant decrease”.
